Data set [1] relates to HBL-1 cells. Particulars: human, 72 h.
The nature of another data set: in vitro. Particulars: human.
A further data set concerns the target T1, DHFR-HiBiT (Homo sapiens, UniProt P00374).
T1 sequence (P00374 1-187): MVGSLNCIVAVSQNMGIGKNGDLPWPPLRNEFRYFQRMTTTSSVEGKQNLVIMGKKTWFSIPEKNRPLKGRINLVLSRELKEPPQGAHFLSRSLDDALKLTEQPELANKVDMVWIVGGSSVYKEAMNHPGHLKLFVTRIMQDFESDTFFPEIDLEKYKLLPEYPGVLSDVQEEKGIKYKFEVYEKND
As to the kind of experiment: DHFR HiBiT assay. It is filed as cell-based. Particulars: for Degradation potency (pDC50): DHFR-HiBiT, 24 h, 30°C, mean ±SD, three independent experiments, ND = not determined (inactive); for Emax: HBL1, read-out: Assay max response (%). In general terms: With HiBiT, luminescence reflects the tagged protein that the partner subunit can reach.

Data set [2] concerns the target T2, recombinant human DHFR•NADPH complex (Homo sapiens, UniProt P00374).
T2 sequence (P00374 1-187): T1 sequence (P00374 1-187)
Briefly: Fluorescence polarization. It is filed as binding. Background: In fluorescence polarisation assays a small probe gives low polarisation when free and higher when bound to something large.

For another data set, the system named is MOLT-4 cells. As to the kind of experiment: CellTiter-Glo cytotoxicity in MOLT-4 cells. It is filed as cell-based, human. A general note: In ATP-based viability assays light output follows the ATP content of the culture.
The next data set concerns HEK-293 cells. As to the kind of experiment: Live-cell imaging of cell growth. It counts as cell-based, human. Particulars: live-cell imaging over 120 h.
Data set [3] deals with HBL-1 cells. As to the kind of experiment: cells. Particulars: Homo sapiens, HBL1, read-out: EC50 in MTX-sensitive HBL-1 cells.
In data set [4] the test system is HBL-1 cells. As to the kind of experiment: Targeted metabolomics. It counts as cell-based, human. The following applies: folate-replete media, 0.1 or 0.5 μM, 24 h. An outline of the steps:
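HBL-1 cells were expanded in RPMI 1640 with 1 mM HEPES, 100 U/mL penicillin, 100 µg/mL streptomycin and 10% FBS at 37 °C, 5% CO2. Metabolites were eluted by LC-MS/MS gradient. Buffer A was acetonitrile and Buffer B was 5% acetonitrile with 20 mM ammonium acetate, pH 9.0. The gradient started at 85% A and fell to 50% A by 17 min.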

The test system of data set [5] is MTX resistant (MTX^R) HBL-1 cells. Briefly: Cell viability of MTX resistant. It counts as cell-based, human.
The test system of data set [6] is MTX sensitive (MTX^S) HBL-1 cells. As to the kind of experiment: Cell viability of MTX sensitive. The following applies: Homo sapiens, HBL1, read-out: EC50, cell viability. It counts as cell-based.
Data set [7] deals with HBL-1 cells. Briefly: Folate cytotoxicity dependence. It is filed as cell-based, human.
The target of the next data set is T3, cellular DHFR (Homo sapiens, UniProt P00374).
T3 sequence (P00374 1-187): T1 sequence (P00374 1-187)
As to the kind of experiment: Label-free quantitative proteomics of HBL-1 cells. Particulars: 1 μM, 24 h. It counts as cell-based.

In another data set the target is T4, DHFR (Homo sapiens, UniProt P00374).
T4 sequence (P00374 1-187): T1 sequence (P00374 1-187)
As to the kind of experiment: Western blot analysis of cellular DHFR. It counts as cell-based.

Structures are written as SMILES. Bounds are passed on as bounds.

This note sets out measurements from PMC10922102 (Cell chemical biology, 2023).

For orientation: EC50 means the concentration at which the effect is half-maximal. As a reminder, the IC50 is the concentration that gives 50% inhibition.

With `CN(Cc1cnc2nc(N)nc(N)c2n1)c1ccc(C(=O)N[C@@H](CCC(=O)NCCOCCOCCOCCNC(=O)COc2cccc3c2C(=O)N(C2CCC(=O)NC2=O)C3=O)C(=O)O)cc1` (stereo partly drawn) [Compound 3, (19S)-19-(4-(((2,4-diaminopteridin-6-yl)methyl)(methyl)amino)benzamido)-1-((2-(2,6-dioxopiperidin-3-yl)-1,3-dioxoisoindolin-4-yl)oxy)-2,16-dioxo-6,9,12-trioxa-3,15-diazaicosan-20-oic acid], in the data set with HBL-1 cells [1], the “Cytotoxicity efficacy (viability, %CTG)” value was −72.1 ±7.9% and the “cytotoxicity compared to PROTAC 4” value is “an order of magnitude improvement in cytotoxicity when compared to PROTAC 4”. The compound also had an EC50 at 72 h in “in vitro” of 2820 nM. Besides, the “DHFR concentration in the HiBiT assay, % of DMSO control” value on DHFR-HiBiT (24 h treatment, HBL-1 cells) is listed as ~ 40%. The “Degradation potency (pDC50)” value at DHFR-HiBiT (HBL-1 cells) is recorded as 6.27 ±0.21. On DHFR-HiBiT, the Emax was -40.6 ± 1.8%. The IC50 in data set [2] was 43.7 nM. The “CTG cytotoxicity compared to PROTAC 4” value in the data set on MOLT-4 cells is “more cytotoxic than PROTAC 4 by an order of magnitude”.

On to `CN(Cc1cnc2nc(N)nc(N)c2n1)c1ccc(C(=O)N[C@@H](CC(F)C(=O)O)C(=O)O)cc1` (stereo partly drawn) [FMTX, 2, (2S)-2-(4-(((2,4-diaminopteridin-6-yl)methyl)(methyl)amino)benzamido)-4-fluoropentanedioic acid, reference compound], for which the “Cytotoxicity efficacy (viability, %CTG)” value with HBL-1 cells [1] is −65.7 ±5.7%. This compound also showed an EC50 at 72 h in “in vitro” of 1050 nM. Moreover, in the data set on HEK-293 cells, the “effect on cellular confluence” value is listed as “reduced cellular confluence beginning after 48 h of treatment”. Also, at DHFR-HiBiT, the Emax is 53.9 ± 5.2%. Also, the IC50 in [2] is 93.3 nM.

With `CN(Cc1cnc2nc(N)nc(N)c2n1)c1ccc(C(=O)N[C@@H](CCC(=O)O)C(=O)O)cc1` [MTX, 1, Methotrexate, reference compound], the “Cytotoxicity efficacy (viability, %CTG)” value in the data set with HBL-1 cells [1] was −68.7 ±5.7%. Further, the EC50 with HBL-1 cells [3] was less than 100 nM; in data set [5] (Homo sapiens, HBL1, 240 h, read-out: EC50, cell viability), 4640 nM; in data set [6] it was 45.2 nM. For the same compound, the “cellular dUMP levels” value with HBL-1 cells [4] was “significant increase in dUMP levels”. The compound further showed an EC50 at 72 h in “in vitro” of 61.7 nM. Also, the “effect on cellular confluence” value in the data set with HEK-293 cells is “reduced cellular confluence beginning after 48 h of treatment”. Further, the “increase of cytotoxicity in folate-depleted vs. folate-containing media” value with HBL-1 cells [7] was less than 2 fold.

For the compound `CN1C(=O)CCC(N2C(=O)c3cccc(NCCCCCCCCNC(=O)CC[C@H](NC(=O)c4ccc(N(C)Cc5cnc6nc(N)nc(N)c6n5)cc4)C(=O)O)c3C2=O)C1=O` (stereo partly drawn) [VSTX-IE3L, 7, N2-(4-(((2,4-diaminopteridin-6-yl)methyl)(methyl)amino)benzoyl)-N5-(8-((2-(1-methyl-2,6-dioxopiperidin-3-yl)-1,3-dioxoisoindolin-4-yl)amino)octyl)-L-glutamine], in the data set with HBL-1 cells [1], the “Cytotoxicity efficacy (viability, %CTG)” value was 6.2 ±4.4%. In addition, the Emax at DHFR-HiBiT was determined as 39.3 ± 6.6%. In addition, on DHFR-HiBiT (HBL-1 cells), the “change of cellular DHFR-HiBiT level” value is reported as “increase in cellular DHFR-HiBiT”. Besides, in the data set with HBL-1 cells [7], the “cytotoxicity in folic acid-free, replete and rescue conditions” value was “did not exhibit appreciable toxicity in any of the conditions”. Besides, the IC50 in data set [2] is 25.1 nM.

For `COC(=O)[C@H](CCC(=O)NCCCCCCCCNc1cccc2c1C(=O)N(C1CCC(=O)NC1=O)C2=O)NC(=O)c1ccc(N(C)Cc2cnc3nc(N)nc(N)c3n2)cc1` (stereo partly drawn) [VSTX-ME, 9, Methyl N2-(4-(((2,4-diaminopteridin-6-yl)methyl)(methyl)amino)benzoyl)-N5-(8-((2-(2,6-dioxopiperidin-3-yl)-1,3-dioxoisoindolin-4-yl)amino)octyl)-L-glutaminate], the “change of cellular DHFR by proteomics” value at cellular DHFR is on record as “significant degradation of cellular DHFR”. The “Cytotoxicity efficacy (viability, %CTG)” value in the data set with HBL-1 cells [1] is listed as −26.8 ±22.7%. Besides, the “DHFR level by western blot” value at DHFR (24 h, HBL-1, HEK-293, Jurkat, MOLT-4, DND-41, TALL-5 cells) is listed as “consistently able to degrade DHFR across this cell panel at sub-micromolar concentrations”. For the same compound, the “DHFR degradation by western blot in MTX^R cells” value at DHFR (MTX^R HBL-1 cells) is recorded as “remained capable of degrading DHFR in the MTX^R cells”. Also, in the data set on HBL-1 cells [4], the “cellular dUMP levels” value is “only a modest increase”; the “purine nucleotides ATP and GTP relative to untreated control” value is “decreased”. The compound further had an EC50 at 72 h in the data set “in vitro” of 5750 nM. Also, the “Degradation potency (pDC50)” value on DHFR-HiBiT (HBL-1 cells) is 7.56 ±0.29. Besides, on DHFR-HiBiT, the Emax is -71.9 ± 2.1%. The “time of maximum DHFR-HiBiT depletion” value at DHFR-HiBiT (HBL-1 cells, time course 5 to 72 h) is listed as 24 h. The “effect on cell viability between parental (MTX^S) and MTX^R HBL-1 cell lines” value in data set [5] is recorded as “unchanged”.

Take `CN(Cc1cnc2nc(N)nc(N)c2n1)c1ccc(C(=O)NC(CCC(=O)O)C(=O)NCCCCCCCCNc2cccc3c2C(=O)N(C2CCC(=O)NC2=O)C3=O)cc1` (centres unmarked) [VSTX-αE3L, 8, 4-(4-(((2,4-diaminopteridin-6-yl)methyl)(methyl)amino)benzamido)-5-((8-((2-(2,6-dioxopiperidin-3-yl)-1,3-dioxoisoindolin-4-yl)amino)octyl)amino)-5-oxopentanoic acid]: the “Cytotoxicity efficacy (viability, %CTG)” value in the data set with HBL-1 cells [1] is recorded as −2.0 ±16.2%. On DHFR-HiBiT, the Emax turned out to be 21.2 ± 2.5%. Also, the “change of cellular DHFR-HiBiT level” value at DHFR-HiBiT (HBL-1 cells) is listed as “did not lead to appreciable changes in DHFR-HiBiT concentration”. Besides, in the data set on HBL-1 cells [7], the “cytotoxicity in folic acid-free, replete and rescue conditions” value was “showed no cytotoxicity”. Also, the IC50 in [2] is 7240 nM.

With `CN(Cc1cnc2nc(N)nc(N)c2n1)c1ccc(C(=O)N[C@@H](CCC(=O)NCCCCCCCCNc2cccc3c2C(=O)N(C2CCC(=O)NC2=O)C3=O)C(=O)O)cc1` (stereo partly drawn) [Versortrexate (VSTX), 6, N2-(4-(((2,4-diaminopteridin-6-yl)methyl)(methyl)amino)benzoyl)-N5-(8-((2-(2,6-dioxopiperidin −3-yl)-1,3-dioxoisoindolin-4-yl)amino)octyl)-L-glutamine], the “Cytotoxicity efficacy (viability, %CTG)” value in the data set with HBL-1 cells [1] is given as −45.7 ±26.9%. In addition, in “in vitro”, the EC50 at 72 h is 21400 nM. The “Degradation potency (pDC50)” value on DHFR-HiBiT (HBL-1 cells) came to 6.43 ±0.18. For the same compound, the Emax at DHFR-HiBiT is -70.1 ± 0.4%. For the same compound, the IC50 in data set [2] was 85.1 nM.
